Test [1] can be described thus: Her2 expression decrease, cell viability multiplex – SKBR3 breast tumor cells, AlphaScreen, ATP viability, primary screen (AID 461;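 active = Her2 level under about 52% in both replicate screens, with viability over 70% of control, limit read from the data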;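 as to Her2 level: lower value means less Her2 protein in the cells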;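 as to viability: percent of carrier control wells set as 100% viability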). The settings on record: SKBR3 Her2 protein level, 18-24 h, measured here: SKBR3 viability, ATP luminescence, at 10 µM.
The target in test [2] is Receptor tyrosine-protein kinase erbB-2 (Homo sapiens) (UniProt P04626). The description is as above. Conditions: 18-24 h, at 10 µM, stronger effect = lower value.
Test [3] in a line: reduced viability of SK-BR-3 breast cancer cells – cell-based, 24 h, human, pilot screen (AID 572;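 active = viability at or below 10% of carrier control in both of two separate runs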;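 also: compound exposure lasted between 18 and 24 h rather than exactly 24 h; 100% = carrier-treated control wells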). The settings on record: SK-BR-3 viability, CellTiter-Glo luminescence, at 10 µM, stronger effect = lower value. A general note: Cellular ATP, detected with luciferase, serves as a proxy for viable cell number.
The nature of test [4]: HUVEC growth inhibition – cell-based, human, primary screen (AID 575;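 active = viability at or below 30% in both replicate assays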;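 also: 100% = median of untreated cell wells with 0.1% DMSO on each plate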). The settings on record: HUVEC proliferation, CellTiter-Glo luminescence, 72 h; at 10 µM; stronger effect = lower value. Put shortly:
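System: primary human umbilical vein endothelial cells; Quantity: 1250 endothelial cells in each well; Buffer or medium: supplemented EBM, 2% fetal bovine serum; Doses: one dose, 10 µM final, 0.1% DMSO; Incubation: 72 h compound incubation; Technique: ATP-based CellTiter-Glo luminescent read; Evaluation: percent of median DMSO-control luminescence; Controls: vehicle and MePR control wells.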

Test [5] is described as follows: H69AR cell proliferation blockers – human, duplicate replicates, primary screen (AID 580;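 active = viability at or under a set limit in both replicates, limit being median viability minus 3 SD, cut at about 48% in these data, passing the limit was not always enough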;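 also: 100% = mean luminescence of untreated wells and 0% = no signal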). Conditions: H69AR lung tumor cells viability, ATP luminescence, 72 h; at 10 µM; stronger effect = lower value.
Test [6] in a line: MRP1 drug-resistance reversers in H69AR cells – cell-based, doxorubicin co-treatment, pilot screen (AID 601;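 active = viability loss from added drug above about 55%, and viability with drug at most 40%, in both replicates, limit read from the data, passing the limit was not always enough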). The settings on record: CellTiter-Glo, 72 h, at 10 µM; for differential viability (reversal): stronger effect = higher value.
The nature of test [7]: yeast transport mutant growth inhibition pilot in 384-well plates, post-Golgi transport modulator project (AID 636; in the data active = inhibition above about 31%). Conditions: absorbance 615 nm, about 18 h, stronger effect = higher value.
The nature of test [8]: growth suppression of yeast trafficking mutant, preliminary HTS, modulators of trafficking downstream of Golgi apparatus project, 1536-format plate, OD 615 nm (AID 637). The settings on record: yeast transport mutant growth, absorbance 615 nm, 18 h; stronger effect = higher value.
The mark [9] stands for this setting: H69AR cells + 2 uM doxorubicin, measured here: viability with 2 uM doxorubicin, stronger effect = lower value.
Where [10] appears, read: H69AR cells, compound alone cytotoxicity.

Active and inactive are the calls of the source. Rule as the data show it, unless noted: active = inhibition above about 30%; inactive = the rest.

Chain of Receptor tyrosine-protein kinase erbB-2 (Homo sapiens) (P04626 whole entry, looked up): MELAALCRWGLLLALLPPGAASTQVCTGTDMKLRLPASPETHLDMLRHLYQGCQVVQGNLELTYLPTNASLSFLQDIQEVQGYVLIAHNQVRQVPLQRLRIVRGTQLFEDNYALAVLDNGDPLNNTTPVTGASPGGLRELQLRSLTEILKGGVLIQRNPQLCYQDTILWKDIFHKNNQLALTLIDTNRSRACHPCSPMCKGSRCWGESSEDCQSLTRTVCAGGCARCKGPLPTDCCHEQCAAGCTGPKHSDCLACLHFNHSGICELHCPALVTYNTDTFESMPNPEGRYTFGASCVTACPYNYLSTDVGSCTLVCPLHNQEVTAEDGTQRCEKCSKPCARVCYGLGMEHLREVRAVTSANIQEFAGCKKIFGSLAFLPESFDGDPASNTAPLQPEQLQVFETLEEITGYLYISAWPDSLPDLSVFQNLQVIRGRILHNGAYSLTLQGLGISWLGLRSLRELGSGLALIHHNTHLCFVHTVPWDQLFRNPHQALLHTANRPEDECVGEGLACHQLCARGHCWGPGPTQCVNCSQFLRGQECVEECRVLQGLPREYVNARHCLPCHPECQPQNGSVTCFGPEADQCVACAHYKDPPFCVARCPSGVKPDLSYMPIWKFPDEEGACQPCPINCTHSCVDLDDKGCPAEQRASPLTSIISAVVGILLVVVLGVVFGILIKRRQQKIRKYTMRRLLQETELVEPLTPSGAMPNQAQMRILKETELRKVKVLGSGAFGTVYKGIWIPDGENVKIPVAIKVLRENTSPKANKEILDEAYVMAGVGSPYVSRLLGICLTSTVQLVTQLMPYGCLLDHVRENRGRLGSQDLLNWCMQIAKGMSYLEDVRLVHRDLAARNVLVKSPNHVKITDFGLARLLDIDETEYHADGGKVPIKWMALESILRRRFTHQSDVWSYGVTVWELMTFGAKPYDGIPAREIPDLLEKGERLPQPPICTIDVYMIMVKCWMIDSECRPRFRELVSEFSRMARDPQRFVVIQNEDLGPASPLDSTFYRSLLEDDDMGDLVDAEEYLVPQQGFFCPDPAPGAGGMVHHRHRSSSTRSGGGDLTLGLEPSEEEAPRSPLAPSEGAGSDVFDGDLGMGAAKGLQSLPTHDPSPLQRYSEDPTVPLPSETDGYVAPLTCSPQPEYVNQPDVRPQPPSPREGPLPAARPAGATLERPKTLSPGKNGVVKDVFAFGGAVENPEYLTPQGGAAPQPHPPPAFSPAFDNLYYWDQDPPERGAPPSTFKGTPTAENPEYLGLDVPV

The viability is a read-out of living cells in per cent, often relative to untreated cells. One may read the inhibition as the change of the read-out against control, counted positive when it falls. Consider `CCC1(C)Cc2c(C#N)c(N)n(N)c(=S)c2CO1` (stereo not given), for which the viability in test [1] was 102%; in test [3] it was 102% (inactive); in test [4], 85.1% (inactive); in test [5] it was 81.7% (inactive); in test [6] (setting [9]), 89.3%; in test [6] (setting [10]), 81.7%. In addition, the Her2 level in test [2] was 97.5% (inactive). The differential viability (reversal) in test [6] (H69AR cells + 2 uM doxorubicin) is -7.55% (inactive). Further, the inhibition in test [7] was 0.91% (inactive); in test [8], -2.13% (inactive).

On to `C(=C\c1ccccc1)/CN1CCN(Cc2ccc3c(c2)OCCO3)CC1`, for which the viability in test [1] is 85%; in test [3], 85% (inactive); in test [4] it was 105% (inactive); in test [5] it was 93% (inactive); in test [6] (setting [9]) it was 88.6%; in test [6] (setting [10]) it was 93%. The Her2 level in test [2] was 91.5% (inactive). Moreover, the differential viability (reversal) in test [6] (H69AR cells + 2 uM doxorubicin) was 4.42% (inactive). Besides, the inhibition in test [7] is -3.77% (inactive); in test [8] it was 1.15% (inactive).

With `CCOC(=O)Cc1c(C)c2c(O)cc(O)cc2oc1=O`, the viability in test [1] was 84.5%; in test [3], 84.5% (inactive); in test [4], 97.3% (inactive); in test [5], 99% (inactive); in test [6] (setting [9]) it was 86.8%; in test [6] (setting [10]), 99%. Also, the Her2 level in test [2] is 77.5% (inactive). Also, the differential viability (reversal) in test [6] (H69AR cells + 2 uM doxorubicin) was 12.2% (inactive). Besides, the inhibition in test [7] is -6.27% (inactive); in test [8], 1.9% (inactive).

Consider `COc1cc2c(cc1NC(=O)COC(=O)Cn1cnc3ccccc31)oc1ccccc12`, for which the viability in test [1] is 92%; in test [3], 92% (inactive); in test [4] it was 64.4% (inactive); in test [5], 80.8% (inactive); in test [6] (setting [9]), 96.9%; in test [6] (setting [10]) it was 80.8%. Further, the Her2 level in test [2] is 89% (inactive). In test [6] (H69AR cells + 2 uM doxorubicin), the differential viability (reversal) is -16.1% (inactive). The inhibition is -1.87% (inactive) in test [7] and -3.23% (inactive) in test [8].

In the case of `COC(=O)c1cc(S(=O)(=O)N2CCC(C)CC2)ccc1F`, the viability was 71% in test [1]; 71% (inactive) in test [3]; 88.6% (inactive) in test [4]; 88.2% (inactive) in test [5]; 89.2% in test [6] (setting [9]); 88.2% in test [6] (setting [10]). Besides, the Her2 level in test [2] is 104% (inactive). Further, in test [6] (H69AR cells + 2 uM doxorubicin), the differential viability (reversal) was -1.02% (inactive). Besides, the values for the inhibition in test [7] and in test [8] were -3.51% (inactive) and 2.79% (inactive), respectively.

For the compound `COCCn1c(=NC(=O)CSC(C)=O)sc2cc(F)ccc21`, the viability in test [1] was 85%; in test [3], 85% (inactive); in test [4] it was 75.4% (inactive); in test [5], 58.2% (inactive); in test [6] (setting [9]), 58.2%; in test [6] (setting [10]), 58.2%. Besides, the Her2 level in test [2] is 82.5% (inactive). Also, the differential viability (reversal) in test [6] (H69AR cells + 2 uM doxorubicin) was 0.03% (inactive). The figures for the inhibition in test [7] and in test [8] were -3.16% (inactive) and -2.86% (inactive), respectively.

Turning to `COc1ccc(C2=NOC(C(=O)NC3CCCCC3)C2)cc1OC` (stereo not given), the viability in test [1] is 97.5%; in test [3], 97.5% (inactive); in test [4], 106% (inactive); in test [5], 95.9% (inactive); in test [6] (setting [9]), 84.8%; in test [6] (setting [10]), 95.9%. The Her2 level in test [2] is 92% (inactive). Further, the differential viability (reversal) in test [6] (H69AR cells + 2 uM doxorubicin) is 11.2% (inactive). The inhibition in test [7] was -9.04% (inactive); in test [8], 0.95% (inactive).

As for `O=C(COC(=O)c1cc(-c2ccco2)nc2ccccc12)NCc1ccc2c(c1)OCO2`, the viability was 97% in test [1]; 97% (inactive) in test [3]; 72.2% (inactive) in test [4]; 96.8% (inactive) in test [5]; 85.5% in test [6] (setting [9]); 96.8% in test [6] (setting [10]). Further, in test [2], the Her2 level was 93% (inactive). The differential viability (reversal) in test [6] (H69AR cells + 2 uM doxorubicin) was 11.3% (inactive). In addition, the inhibition was -5.75% (inactive) in test [7] and -10.3% (inactive) in test [8].

In the case of `COc1cc(C2C(C(=O)c3ccc(C)o3)=C(O)C(=O)N2c2cc(C)on2)cc(Br)c1O` (stereo not given), the viability is 102% in test [1]; 102% (inactive) in test [3]; 99.8% (inactive) in test [4]; 95.7% (inactive) in test [5]; 86.9% in test [6] (setting [9]); 95.7% in test [6] (setting [10]). In addition, the Her2 level in test [2] is 93% (inactive). In addition, in test [6] (H69AR cells + 2 uM doxorubicin), the differential viability (reversal) is 8.72% (inactive). The inhibition in test [7] is -1.97% (inactive); in test [8], -3.49% (inactive).

Regarding `O=C(O)CCNc1ccc2c(c1)OCCO2`, the viability is 97.5% in test [1]; 97.5% (inactive) in test [3]; 109% (inactive) in test [4]; 86.9% (inactive) in test [5]; 79.6% in test [6] (setting [9]); 86.9% in test [6] (setting [10]). Also, the Her2 level in test [2] was 86.5% (inactive). The differential viability (reversal) in test [6] (H69AR cells + 2 uM doxorubicin) is 7.24% (inactive). Further, the inhibition in test [7] is -5.14% (inactive); in test [8], -2.67% (inactive).

For the compound `CC(=O)c1cc(F)c(N2CCN(C(=O)Cc3ccccc3)CC2)cc1C`, the viability was 96.5% in test [1]; 96.5% (inactive) in test [3]; 107% (inactive) in test [4]; 93.5% (inactive) in test [5]; 101% in test [6] (setting [9]); 93.5% in test [6] (setting [10]). In addition, the Her2 level in test [2] was 97% (inactive). Besides, the differential viability (reversal) in test [6] (H69AR cells + 2 uM doxorubicin) was -7.49% (inactive). Also, the inhibition in test [7] is 0% (inactive); in test [8], -4.35% (inactive).

As to `Cc1cc(C)c2c(C)nn(C3CCCCC3)c2n1`, the viability was 81.5% in test [1]; 81.5% (inactive) in test [3]; 80.8% (inactive) in test [4]; 95.5% (inactive) in test [5]; 83.2% in test [6] (setting [9]); 95.5% in test [6] (setting [10]). The Her2 level in test [2] was 114% (inactive). Further, the differential viability (reversal) in test [6] (H69AR cells + 2 uM doxorubicin) was 12.3% (inactive). Further, the inhibition was 6.62% (inactive) in test [7] and 14.1% (inactive) in test [8].

`O=C1c2ccccc2C(=O)N1CC(O)Cn1nnc2ccccc21` (stereo not given): the viability in test [1] was 120%; in test [3] it was 120% (inactive); in test [4], 90.9% (inactive); in test [5] it was 95.9% (inactive); in test [6] (setting [9]) it was 91.5%; in test [6] (setting [10]) it was 95.9%. In addition, in test [2], the Her2 level is 108% (inactive). The differential viability (reversal) in test [6] (H69AR cells + 2 uM doxorubicin) is 4.44% (inactive). Also, the inhibition was -3.07% (inactive) in test [7] and -3.71% (inactive) in test [8].

Consider `CCCNS(=O)(=O)c1ccc(OCC(=O)NCc2ccco2)cc1`, for which the viability in test [1] is 93.5%; in test [3] it was 93.5% (inactive); in test [4] it was 91.3% (inactive); in test [5] it was 83.7% (inactive); in test [6] (setting [9]), 87.2%; in test [6] (setting [10]), 83.7%. Moreover, the Her2 level in test [2] is 120% (inactive). For the same compound, the differential viability (reversal) in test [6] (H69AR cells + 2 uM doxorubicin) is -3.46% (inactive). Further, the inhibition in test [7] is 1.6% (inactive); in test [8] it was -3.65% (inactive).

These data come from PubChem BioAssay.
